The source made the active and inactive calls. The calls are words filed in the database; no cut-off is given here.
Experiments:
Escherichia coli = test: Antibacterial activity against Escherichia coli at 30 ug/disk by agar diffusion assay; assay type: functional, organism-based
Enterobacter cloacae = test: Antibacterial activity against Enterobacter cloacae at 30 ug/disk by agar diffusion assay; assay type: functional, organism-based
Klebsiella aerogenes = test: Antibacterial activity against Klebsiella aerogenes at 30 ug/disk by agar diffusion assay; assay type: functional, organism-based
Salmonella typhimurium = test: Antibacterial activity against Salmonella Typhimurium at 30 ug/disk by agar diffusion assay; assay type: functional, organism-based; details: Salmonella enterica subsp. enterica serovar Typhimurium
Staphylococcus aureus = test: Antibacterial activity against Staphylococcus aureus at 30 ug/disk by agar diffusion assay; assay type: functional, organism-based
RAW264.7 [1] = test: Antiinflammatory activity in mouse RAW264.7 cells assessed as inhibition of LPS-stimulated IL6 mRNA expression at 12.5 to 50 uM by RT-PCR; assay type: functional, cell-based
RAW264.7 [2] = test: Inhibition of NO production in LPS-stimulated mouse RAW264.7 cells assessed as nitrite accumulation after 10 mins by Griess reaction method; assay type: functional, cell-based; details: RAW264.7, 10 min
Outline: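 Cells were stimulated 24 h with LPS (1 μg/mL) alone or with samples (250, 50, 10, 2 μM). Supernatant was mixed 1:1 with Griess reagent (0.1% naphthalene diamine dihydrochloride, 1% sulfanilamide, 2.5% H3PO4) for 10 min at room temperature. Absorbance at 540 nm was converted against a sodium nitrite standard curve. Mean ± SD of triplicates.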

[3] = target: T1, Prostaglandin G/H synthase 2 (Mus musculus) (UniProt Q05769); test: Inhibition of COX2-mediated PGE2 production in LPS-stimulated mouse RAW264.7 cells at 25 to 50 uM by ELISA
T1 sequence (whole entry): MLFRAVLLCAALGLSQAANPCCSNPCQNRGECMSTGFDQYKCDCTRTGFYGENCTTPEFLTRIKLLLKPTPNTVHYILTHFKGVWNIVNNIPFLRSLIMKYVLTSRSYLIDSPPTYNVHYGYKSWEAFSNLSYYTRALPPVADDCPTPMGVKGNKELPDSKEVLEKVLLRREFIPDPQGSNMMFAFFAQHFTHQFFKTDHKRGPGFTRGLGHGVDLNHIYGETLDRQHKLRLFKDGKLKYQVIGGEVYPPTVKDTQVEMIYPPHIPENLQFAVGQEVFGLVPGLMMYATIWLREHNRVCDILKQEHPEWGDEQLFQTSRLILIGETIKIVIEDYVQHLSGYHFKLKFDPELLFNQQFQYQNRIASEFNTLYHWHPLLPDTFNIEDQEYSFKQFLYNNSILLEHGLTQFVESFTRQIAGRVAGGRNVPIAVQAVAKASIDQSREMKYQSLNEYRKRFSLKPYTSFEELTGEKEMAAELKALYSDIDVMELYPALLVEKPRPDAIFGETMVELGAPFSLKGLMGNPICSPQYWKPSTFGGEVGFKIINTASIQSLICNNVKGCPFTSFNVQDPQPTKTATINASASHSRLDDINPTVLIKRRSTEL

RAW264.7 [4] = test: Antiinflammatory activity in mouse RAW264.7 cells assessed as suppression of LPS-stimulated IL6 production at 25 to 50 uM after 24 hrs by ELISA; assay type: functional, cell-based
Outline: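 Cells at 1.5 × 10^5 cells/mL were preincubated 18 h, then given LPS (1 μg/mL) plus samples (50 and 25 μM) for 24 h. Samples were dissolved in EtOH and diluted in DMEM, with final solvent ≤0.1%. IL-6 in the supernatant was measured by mouse ELISA. Mean ± SD of triplicate experiments.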

RAW264.7 [5] = test: Inhibition of LPS-induced iNOS mRNA expression in mouse RAW264.7 cells at 12.5 to 50 uM by […]; assay type: functional, cell-based
Outline: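 Total RNA from LPS (1 μg/mL)-stimulated cells was isolated by Tri-Reagent. RNA (1 μg) was primed with oligo(dT)18 (70 °C, 5 min) and reverse-transcribed with M-MuLV and 0.5 μM dNTP (25 °C 5 min, 37 °C 60 min), then inactivated at 70 °C for 15 min.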

RAW264.7 [6] = test: Cytotoxicity against mouse RAW264.7 cells after 24 hrs by WST-1 assay; assay type: cell-based; details: RAW264.7, 24 h
Outline: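 Cells were exposed 24 h to LPS (1 μg/mL) alone or with samples (250, 50, 10, 2 μM). WST-1 reagent was then added for 2 h, and formazan was read at 450 nm. Mean ± SD of triplicate experiments.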

Row | Structure (SMILES) | Activity (Escherichia coli) | Activity (Enterobacter cloacae) | Activity (Klebsiella aerogenes) | Activity (Salmonella typhimurium) | Activity (Staphylococcus aureus) | inhibition (RAW264.7 [1]) | IC50 (RAW264.7 [2]) [µM] | inhibition [3] | Activity (RAW264.7 [4]) | inhibition (RAW264.7 [5]) | IC50 (RAW264.7 [6]) [µM]
1 | N=C(N)NCCC[C@@H](NC(=O)c1ccc(OC(=O)c2c[nH]c3ccccc23)cc1)C(=O)O | inactive | inactive | inactive | inactive | inactive |  |  |  |  |  | 
2 | N=C(N)NCCC[C@@H](NC(=O)c1ccc(OC(=O)c2ccc(O)cc2)cc1)C(=O)O [HERDMANINE C] | inactive | inactive | inactive | inactive | inactive | Active | 96 | Active | Active | Active | 
3 | N[C@@H](Cc1ccc(OC(=O)c2c[nH]c3cc(Br)c(O)cc23)cc1)C(=O)O [HERDMANINE D] | inactive | inactive | inactive | inactive | inactive | Active | 9 | Active | Active | Active | 170

— ChEMBL document CHEMBL1914300, “Anti-inflammatory amino acid derivatives from the ascidian Herdmania momus” (J Nat Prod, 2011)
